From PMC5429141 (Nature structural & molecular biology, 2016)

Columns and labels:
EcTrmD S170*A = assay: Pre-steady-state methyl transfer kinetics, S170*A mutant; assay type: biochemical, E. coli; settings: S170*A relative to wild-type enzyme
EcTrmD H180*A = assay: Pre-steady-state methyl transfer kinetics, H180*A mutant; assay type: biochemical, E. coli; settings: H180*A relative to wild-type enzyme
EcTrmD Q90A = assay: Pre-steady-state methyl transfer kinetics, Q90A mutant; assay type: biochemical, E. coli; settings: Q90A relative to wild-type enzyme
EcTrmD G59A = assay: Pre-steady-state methyl transfer kinetics, G59A mutant; assay type: biochemical, E. coli; settings: G59A relative to wild-type enzyme
EcTrmD Y86A = assay: Pre-steady-state methyl transfer kinetics, Y86A mutant; assay type: biochemical, E. coli; settings: Y86A relative to wild-type enzyme
EcTrmD Y115A = assay: Pre-steady-state methyl transfer kinetics, Y115A mutant; assay type: biochemical, E. coli; settings: Y115A relative to wild-type enzyme
EcTrmD D169*A = assay: Pre-steady-state methyl transfer kinetics, D169*A mutant; assay type: biochemical, E. coli; settings: D169*A relative to wild-type enzyme
EcTrmD E116A = assay: Pre-steady-state methyl transfer kinetics, E116A mutant; assay type: biochemical, E. coli; settings: E116A relative to wild-type enzyme
EcTrmD G134A = assay: Pre-steady-state methyl transfer kinetics, G134A mutant; assay type: biochemical, E. coli; settings: G134A relative to wild-type enzyme
EcTrmD Y136A = assay: Pre-steady-state methyl transfer kinetics, Y136A mutant; assay type: biochemical, E. coli; settings: Y136A relative to wild-type enzyme
EcTrmD P89W = assay: Pre-steady-state methyl transfer kinetics, P89W mutant; assay type: biochemical, E. coli; settings: P89W relative to wild-type enzyme
EcTrmD D177*A = assay: Pre-steady-state methyl transfer kinetics, D177*A mutant; assay type: biochemical, E. coli; settings: D177*A relative to wild-type enzyme
EcTrmD R154A = assay: Pre-steady-state methyl transfer kinetics, R154A mutant; assay type: biochemical, E. coli; settings: R154A relative to wild-type enzyme
EcTrmD G55A = assay: Pre-steady-state methyl transfer kinetics, G55A mutant; assay type: biochemical, E. coli; settings: G55A relative to wild-type enzyme
EcTrmD Y115F = assay: Pre-steady-state methyl transfer kinetics, Y115F mutant; assay type: biochemical, E. coli; settings: Y115F relative to wild-type enzyme
EcTrmD P89A = assay: Pre-steady-state methyl transfer kinetics, P89A mutant; assay type: biochemical, E. coli; settings: P89A relative to wild-type enzyme
TrmD Y115A dimer = TrmD Y115A dimer (Escherichia coli, UniProt P0A873, Y115A); assay type: binding, E. coli; settings: Y115 mutant; room temperature; pH 8.0
TrmD Y115A dimer, sequence (P0A873 whole entry Y115A): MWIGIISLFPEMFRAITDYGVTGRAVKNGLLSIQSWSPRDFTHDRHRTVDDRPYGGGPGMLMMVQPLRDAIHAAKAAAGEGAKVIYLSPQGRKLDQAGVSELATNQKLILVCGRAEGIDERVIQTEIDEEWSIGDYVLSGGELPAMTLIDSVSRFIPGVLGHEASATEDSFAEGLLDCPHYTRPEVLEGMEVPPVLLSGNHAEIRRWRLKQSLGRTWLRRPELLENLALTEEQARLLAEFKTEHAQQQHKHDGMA

wild-type TrmD dimer = wild-type TrmD dimer (Escherichia coli, UniProt P0A873); assay: Fluorescence titration; assay type: binding, E. coli; settings: wild-type enzyme; room temperature; pH 8.0
wild-type TrmD dimer, sequence (P0A873 whole entry): as the sequence (P0A873 whole entry Y115A) above, with A115Y counted along it
In short: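 His-tagged enzyme expressed in E. coli SG13009 and purified by cobalt-affinity and MonoQ ion-exchange chromatography. Concentration was measured by Bradford against BSA and corrected for active dimer fraction. Increasing AdoMet was added to the dimer, and intrinsic Trp fluorescence quenching was followed with excitation at 295 nm and emission at 304–400 nm.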

wild-type EcTrmD = wild-type EcTrmD (Escherichia coli, UniProt P0A873); assay type: biochemical, E. coli; settings: single turnover, 37 °C
wild-type EcTrmD, sequence (P0A873 whole entry): as the sequence (P0A873 whole entry Y115A) above, with A115Y counted along it

EcTrmD G141A = assay: Pre-steady-state methyl transfer kinetics, G141A mutant; assay type: biochemical, E. coli; settings: G141A relative to wild-type enzyme

## C[S+](CC[C@H](N)C(=O)[O-])C[C@H]1O[C@@H](n2cnc3c(N)ncnc32)[C@H](O)[C@@H]1O (some centres unmarked) [AdoMet, S-adenosyl methionine]
EcTrmD S170*A
  fold-change in Kd (AdoMet), decrease in AdoMet binding: 2.6 fold
EcTrmD H180*A
  fold-change in Kd (AdoMet), decrease in AdoMet binding: 4.4 fold
EcTrmD Q90A
  fold-change in Kd (AdoMet), effect on AdoMet binding: 1.2 fold
EcTrmD G59A
  fold-change in Kd (AdoMet), effect on AdoMet binding: 3.2 fold
EcTrmD Y86A
  fold-change in Kd (AdoMet), effect on AdoMet binding: 2.8 fold
EcTrmD Y115A
  fold-change in Kd (AdoMet), effect on AdoMet binding: 6.3 fold
EcTrmD D169*A
  effect on AdoMet binding: neither had an effect
EcTrmD E116A
  fold-change in Kd (AdoMet), effect on AdoMet binding: 6.0 fold
EcTrmD G134A
  fold-change in Kd (AdoMet), decrease in AdoMet binding: 19.0 fold
EcTrmD Y136A
  fold-change in Kd (AdoMet), decrease in AdoMet binding: 8.4 fold
EcTrmD P89W
  fold-change in Kd (AdoMet), effect on AdoMet binding: 23 fold
EcTrmD D177*A
  fold-change in Kd (AdoMet), decrease in AdoMet binding: 9.0 fold
EcTrmD R154A
  effect on AdoMet binding: neither had an effect
EcTrmD G55A
  fold-change in Kd (AdoMet), effect on AdoMet binding: 12.8 fold
EcTrmD Y115F
  fold-change in Kd (AdoMet), effect on AdoMet binding: 8.0 fold
EcTrmD P89A
  fold-change in Kd (AdoMet), effect on AdoMet binding: 2.6 fold
TrmD Y115A dimer
  binding stoichiometry of AdoMet per dimer: two molecules of AdoMet per dimer
wild-type TrmD dimer
  binding stoichiometry of AdoMet per dimer: two molecules of AdoMet per dimer
wild-type EcTrmD
  kchem from enzyme titration of AdoMet: 0.113 ± 0.003 s⁻¹
EcTrmD G141A
  fold-change in Kd (AdoMet), decrease in AdoMet binding: 32.2 fold
